Measurements taken from ChEMBL document CHEMBL1126032, “Nonpeptide renin inhibitors employing a novel 3-aza(or oxa)-2,4-dialkyl glutaric acid moiety as a P2/P3 amide bond replacement” (J Med Chem, 1992).

Key:
[1] = target: T1, Renin (Homo sapiens, UniProt P00797); experiment: In vitro potency against purified renin at a pH of 6.0.
T1 sequence (P00797 whole entry): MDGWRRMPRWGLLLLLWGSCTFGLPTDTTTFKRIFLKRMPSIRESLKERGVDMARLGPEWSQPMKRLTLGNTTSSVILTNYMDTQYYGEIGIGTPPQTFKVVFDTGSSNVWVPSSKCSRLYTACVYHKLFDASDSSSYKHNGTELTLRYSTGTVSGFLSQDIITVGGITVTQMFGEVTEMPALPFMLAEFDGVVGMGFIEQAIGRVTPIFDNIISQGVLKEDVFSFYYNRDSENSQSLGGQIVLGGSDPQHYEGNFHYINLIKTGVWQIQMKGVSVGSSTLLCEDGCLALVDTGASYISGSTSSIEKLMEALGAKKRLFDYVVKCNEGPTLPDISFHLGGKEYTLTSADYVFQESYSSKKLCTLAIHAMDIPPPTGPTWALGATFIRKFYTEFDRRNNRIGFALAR
Method in brief: (§1)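 Human renin, either purified enzyme or renin in plasma, was assayed at the stated pH. Inhibition was reported as IC50 in nM.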

[2] = target: T1, Renin; experiment: In vitro potency against plasma renin at a pH of 7.4; type: cell-free; method in brief: as §1
[3] = target: T1, Renin; experiment: In vitro potency against plasma renin at a pH of 6.0; type: cell-free; method in brief: as §1
[4] = target: T1, Renin; experiment: In vitro potency against purified renin at a pH of 7.4; method in brief: as §1
[5] = Bioavailability in monkey (dose 10 mg/kg i.d. or 0.3 mg/kg i.v.); type: ADME, organism-based; settings: primates, in vivo, iv
Method in brief: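 Male cynomolgus monkeys (3–5 kg), salt-depleted, fasted overnight, pentobarbital-anesthetized (15 mg/kg bolus, then 0.10 mg kg⁻¹ min⁻¹ infusion). Compound given as HCl salt solution, either iv via a leg vein or id by catheter into the proximal duodenum after laparotomy; one dose per monkey. Serial plasma levels were measured by HPLC or bioassay, and AUC was fitted to a biexponential decay. Bioavailability = dose-corrected AUC(id)/AUC(iv) × 100.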

Row | SMILES | IC50 [1] [nM] | IC50 [2] [nM] | further results
1 | CCCC[C@H](O[C@@H](Cc1ccccc1)C(=O)N1CCOCC1)C(=O)N[C@@H](CC1CCCCC1)[C@@H](O)[C@@H](O)CC(C)C | 15 | 1000 | 
2 | CC(C)C[C@H](O)[C@H](O)[C@H](CC1CCCCC1)NC(=O)C(C)N[C@H](Cc1ccccc1)C(=O)N1CCOCC1 (single isomer, unassigned; less polar) | 1600 |  | 
3 | C=CCOC1CCN(C(=O)[C@H](Cc2ccccc2)O[C@@H](CCCC)C(=O)N[C@@H](CC2CCCCC2)[C@@H](O)[C@@H](O)CC(C)C)CC1 | 160 |  | 
4 | CCOC(=O)C(CCc1ccccc1)N[C@@H](CC(C)C)C(=O)N[C@@H](CC1CCCCC1)[C@@H](O)[C@@H](O)CC(C)C (stereo in doubt) | 240 |  | 
5 | CC(C)C[C@H](O)[C@H](O)[C@H](CC1CCCCC1)NC(=O)C(C)N[C@@H](Cc1ccccc1)C(=O)N1CCOCC1 (single isomer, unassigned; less polar) | 85 |  | 
6 | CCCC[C@H](O[C@@H](Cc1ccccc1)C(=O)N1CCC(OCS(C)(=O)=O)CC1)C(=O)N[C@@H](CC1CCCCC1)[C@@H](O)[C@@H](O)CC(C)C | 780 |  | 
7 | CC[C@H](O[C@@H](Cc1ccccc1)C(=O)N1CCC(OCOC)CC1)C(=O)N[C@@H](CC1CCCCC1)[C@@H](O)[C@@H](O)CC(C)C | 0.9 | 120 | IC50 [3]: 7.9 nM; IC50 [4]: 5.4 nM
8 | CCCC[C@H](O[C@@H](Cc1ccccc1)C(=O)N1CCC(OCOC)CC1)C(=O)N[C@@H](CC1CCCCC1)[C@@H](O)[C@@H](O)CC(C)C | 1 | 13 | IC50 [3]: 3 nM; IC50 [4]: 3.2 nM
9 | CC(C)C[C@H](O)[C@H](O)[C@H](CC1CCCCC1)NC(=O)C(C)N[C@@H](Cc1ccccc1)C(=O)N1CCOCC1 (single isomer, unassigned; more polar) | 1000 |  | 
10 | CCCC[C@H](O[C@@H](Cc1ccccc1)C(=O)N1CCC(CCOC)CC1)C(=O)N[C@@H](CC1CCCCC1)[C@@H](O)[C@@H](O)CC(C)C | 18 | 1300 | 
11 | CCCCNC(=O)[C@@H](C[C@H](O)[C@H](CC1CCCCC1)NC(=O)[C@H](CCCC)O[C@@H](Cc1ccccc1)C(=O)N1CCC(OCOC)CC1)C(C)C | 1.2 | 8.2 | 
12 | CC(C)C[C@H](N[C@@H](Cc1ccccc1)C(=O)OC(C)(C)C)C(=O)N[C@@H](CC1CCCCC1)[C@@H](O)[C@@H](O)CC(C)C | 340 |  | 
13 | CCOC(=O)C(CCc1ccccc1)N[C@@H](CC(C)C)C(=O)N[C@@H](CC1CCCCC1)[C@@H](O)[C@@H](O)CC(C)C (single isomer, unassigned; more polar) | 160 |  | 
14 | CC(C)C[C@H](O)[C@H](O)[C@H](CC1CCCCC1)NC(=O)C(C)N[C@H](Cc1ccccc1)C(=O)N1CCOCC1 (single isomer, unassigned) | 1000 |  | 
15 | CCCC[C@H](O[C@@H](Cc1ccccc1)C(=O)N1CCC(SCOC)CC1)C(=O)N[C@@H](CC1CCCCC1)[C@@H](O)[C@@H](O)CC(C)C | 1.8 | 120 | 
16 | CC(C)C[C@@H](N[C@@H](Cc1ccccc1)C(=O)OC(C)(C)C)C(=O)N[C@@H](CC1CCCCC1)[C@@H](O)[C@@H](O)CC(C)C | 2700 |  | 
17 | CCCC[C@H](O[C@@H](Cc1ccccc1)C(=O)N1CCC(OC[S+](C)[O-])CC1)C(=O)N[C@@H](CC1CCCCC1)[C@@H](O)[C@@H](O)CC(C)C (some centres undefined) | 770 |  | 
18 | CCCC[C@H](N[C@@H](Cc1ccccc1)C(=O)N1CCOCC1)C(=O)N[C@@H](CC1CCCCC1)[C@@H](O)[C@@H](O)CC(C)C | 13 | 1200 | 
19 | CC(C)C[C@H](O)[C@H](O)[C@H](CC1CCCCC1)NC(=O)[C@H](C)O[C@@H](Cc1ccccc1)C(=O)N1CCCC1 |  | 3700 | 
20 | CCOC(=O)C(CCc1ccccc1)N[C@@H](C)C(=O)N[C@@H](CC1CCCCC1)[C@@H](O)[C@@H](O)CC(C)C (single isomer, unassigned; more polar) | 150 |  | 
21 | CCOC(=O)C(CCc1ccccc1)N[C@@H](C)C(=O)N[C@@H](CC1CCCCC1)[C@@H](O)[C@@H](O)CC(C)C (single isomer, unassigned; less polar) | 130 |  | 
22 | CCNC(=O)[C@H](Cc1ccccc1)O[C@@H](C)C(=O)N[C@@H](CC1CCCCC1)[C@@H](O)[C@@H](O)CC(C)C | 130 |  | 
23 | COCOC1CCN(C(=O)[C@H](Cc2ccccc2)O[C@@H](C)C(=O)N[C@@H](CC2CCCCC2)[C@@H](O)[C@@H](O)CC(C)C)CC1 |  | 340 | IC50 [3]: 27 nM; IC50 [4]: 7 nM
24 | CCCCNC(=O)[C@@H](C[C@H](O)[C@H](CC1CCCCC1)NC(=O)[C@H](CCCC)N[C@@H](Cc1ccccc1)C(=O)N1CCC(OCOC)CC1)C(C)C | 0.9 | 8.7 | bioavailability [5]: 7.1%
25 | CCCC[C@H](O[C@@H](Cc1ccccc1)C(=O)N1CCC(OC)CC1)C(=O)N[C@@H](CC1CCCCC1)[C@@H](O)[C@@H](O)CC(C)C | 44 |  | 
26 | CCC[C@H](O[C@@H](Cc1ccccc1)C(=O)N1CCC(OCOC)CC1)C(=O)N[C@@H](CC1CCCCC1)[C@@H](O)[C@@H](O)CC(C)C | 1.4 | 31 | IC50 [3]: 3.3 nM; IC50 [4]: 5.5 nM
27 | CCN(CC)C(=O)[C@H](Cc1ccccc1)O[C@@H](C)C(=O)N[C@@H](CC1CCCCC1)[C@@H](O)[C@@H](O)CC(C)C | > 1000 |  | 
28 | CCCC[C@H](O[C@@H](Cc1ccccc1)C(=O)N1CCCCC1)C(=O)N[C@@H](CC1CCCCC1)[C@@H](O)[C@@H](O)CC(C)C | 24 |  | 

Continued, in another order:

Row | IC50 [1] [nM] | IC50 [2] [nM] | SMILES | further results
29 | 750 |  | CCCC[C@@H](N[C@@H](Cc1ccccc1)C(=O)N1CCOCC1)C(=O)N[C@@H](CC1CCCCC1)[C@@H](O)[C@@H](O)CC(C)C | 
30 | 290 |  | CCCC[C@H](O[C@@H](Cc1ccccc1)C(=O)N1CCC(OCCC)CC1)C(=O)N[C@@H](CC1CCCCC1)[C@@H](O)[C@@H](O)CC(C)C | 
31 | 130 |  | CCCC[C@H](O[C@@H](Cc1ccccc1)C(=O)N1CCC(O)CC1)C(=O)N[C@@H](CC1CCCCC1)[C@@H](O)[C@@H](O)CC(C)C | 
32 | 130 |  | CCCC[C@H](O[C@@H](Cc1ccccc1)C(=O)N1CCC(OCSC)CC1)C(=O)N[C@@H](CC1CCCCC1)[C@@H](O)[C@@H](O)CC(C)C | 
33 | 25 | 8100 | CC(C)C[C@H](O)[C@H](O)[C@H](CC1CCCCC1)NC(=O)[C@H](C)O[C@@H](Cc1ccccc1)C(=O)N1CCCCC1 | 
34 | 1.1 | 17 | CCCC[C@H](N[C@@H](Cc1ccccc1)C(=O)N1CCC(OCOC)CC1)C(=O)N[C@@H](CC1CCCCC1)[C@@H](O)[C@@H](O)CC(C)C | IC50 [3]: 3.9 nM; IC50 [4]: 2.8 nM
35 | 4000 |  | CC(C)CC(N[C@@H](CCc1ccccc1)C(=O)OC(C)(C)C)C(=O)N[C@@H](CC1CCCCC1)[C@@H](O)[C@@H](O)CC(C)C (stereo in doubt; form 1) | 
36 | 45 | 4300 | CC(C)C[C@H](O)[C@H](O)[C@H](CC1CCCCC1)NC(=O)[C@H](C)O[C@@H](Cc1ccccc1)C(=O)N1CCOCC1 | 
37 | 1100 |  | CCCCC1CCN(C(=O)[C@H](Cc2ccccc2)O[C@@H](CCCC)C(=O)N[C@@H](CC2CCCCC2)[C@@H](O)[C@@H](O)CC(C)C)CC1 | 
38 |  | 1000 | CC(C)C[C@H](O)[C@H](O)[C@H](CC1CCCCC1)NC(=O)[C@H](C)O[C@@H](Cc1ccccc1)C(=O)N1CCC1 | 
39 | 1000 |  | CC(C)CC(N[C@@H](CCc1ccccc1)C(=O)OC(C)(C)C)C(=O)N[C@@H](CC1CCCCC1)[C@@H](O)[C@@H](O)CC(C)C (stereo in doubt; form 2) | 
40 | 31 | 1800 | CCCC[C@H](N[C@@H](Cc1ccccc1)C(=O)N1CCC(OCCOC)CC1)C(=O)N[C@@H](CC1CCCCC1)[C@@H](O)[C@@H](O)CC(C)C | 
